Test results as given in paper PMC12415690 (RSC Advances, 2025).
Converted amounts (≈) assume the structure as drawn.

Tests used:
[1] = tested on: S. aureus (ATCC 23235); experiment: Antibacterial zone of inhibition; assay type: cell-based; conditions: Staphylococcus aureus, ATCC23235, read-out: Zone of inhibition in mm, S. aureus (ATCC 23235)
Procedure, shortened: (§1)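 Sterilised nutrient agar, […], was seeded with 18–24 h bacterial subcultures, mixed and poured into Petri dishes. Once the agar set, 6 mm wells were cut with a sterile cork borer and filled with test compound dissolved in DMSO at 100 μg mL−1. Plates were incubated at 37 °C for 24–48 h, and inhibition zones around each well were measured in mm. Ciprofloxacin was the reference standard.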

[2] = tested on: M. tuberculosis H37Rv strain (ATCC 27294); experiment: Antitubercular activity, microplate Alamar Blue assay; assay type: cell-based; conditions: Mycobacterium tuberculosis, ATCC27294|H37RV, read-out: MIC μM
[3] = tested on: P. aeruginosa (ATCC 27853); experiment: Antibacterial zone of inhibition; assay type: cell-based; conditions: Pseudomonas aeruginosa, ATCC27853, read-out: Zone of inhibition in mm, P. aeruginosa (ATCC 27853)
Procedure, shortened: as §1

[4] = tested on: B. subtilis (ATCC 6051); experiment: Antibacterial zone of inhibition; assay type: cell-based, Bacillus subtilis; conditions: 100 μg mL^−1; for zone of inhibition at 100 µg/mL: Bacillus subtilis, ATCC6051, read-out: Zone of inhibition in mm, B. subtilis (ATCC 6051), Gram positive; for Zone of inhibition in mm, B. subtilis (ATCC 6051): Gram positive
Procedure, shortened: as §1

[5] = tested on: E. coli (ATCC 25922); experiment: Antibacterial zone of inhibition; assay type: cell-based; conditions: Escherichia coli, ATCC25922, read-out: Zone of inhibition in mm, E. coli (ATCC 25922)
Procedure, shortened: as §1

[6] = tested on: VERO cell lines
[7] = tested on: M.tb H37Rv; conditions: M.tb H37Rv; cited from earlier work

Structure (SMILES)	zone of inhibition at 100 µg/mL [1]	MIC [2]	zone of inhibition at 100 µg/mL [3]	zone of inhibition at 100 µg/mL [4]	zone of inhibition at 100 µg/mL [5]	Zone of inhibition in mm, B. subtilis (ATCC 6051) [4]	Cytotoxicity in VERO cells [6]	MIC [7]
COc1ccc(-c2nc3ncccn3c2/C=N/Nc2nc(C)c(C(C)=O)s2)cc1 [Compound K16, (E)-1-(2-(2-((2-(4-methoxyphenyl)imidazo[1,2-a]pyrimidin-3-yl)methylene)hydrazineyl)-4-methylthiazol-5-yl)ethan-1-one]	18 mm	30.8 µM (≈ 12.5 µg/mL)	11 mm	–	–	–	–	–
NC(=O)c1cnccn1 [PZA, pyrazinamide, reference compound]	–	25.3 µM (≈ 3.12 µg/mL)	–	–	–	–	–	–
CCOC(=O)c1sc(N/N=C/c2c(-c3ccc(Cl)cc3)nc3ncccn23)nc1C [Compound K4, Ethyl(E)-2-(2-((2-(4-chlorophenyl)imidazo[1,2-a]pyrimidin-3-yl)methylene)hydrazineyl)-4-methylthiazole-5-carboxylate]	13 mm	14.2 µM (≈ 6.26 µg/mL)	11 mm	14 mm	20 mm	–	–	–
CC(=O)c1sc(N/N=C/c2c(-c3ccc(F)cc3)nc3ncccn23)nc1C [Compound K17, (E)-1-(2-(2-((2-(4-fluorophenyl)imidazo[1,2-a]pyrimidin-3-yl)methylene)hydrazineyl)-4-methylthiazol-5-yl)ethan-1-one]	20 mm	7.91 µM (≈ 3.12 µg/mL)	11 mm	14 mm	–	–	–	–
CCOC(=O)c1sc(N/N=C/c2c(-c3ccc(OC)cc3)nc3ncccn23)nc1C [Compound K2, Ethyl(E)-2-(2-((2-(4-methoxyphenyl)imidazo[1,2-a]pyrimidin-3-yl)methylene)hydrazineyl)-4-methylthiazole-5-carboxylate]	15 mm	3.66 µM (≈ 1.6 µg/mL)	18 mm	15 to 20 mm	18 mm	15 mm	non-toxic profiles	–
[H]/N=C(/N)N[C@H]1[C@H](O)[C@@H](O)[C@H](O[C@@H]2O[C@@H](C)[C@](O)(C=O)[C@H]2O[C@@H]2O[C@@H](CO)[C@H](O)[C@@H](O)[C@@H]2NC)[C@@H](N/C(N)=N\[H])[C@@H]1O [STM, streptomycin, reference compound]	–	10.7 µM (≈ 6.25 µg/mL)	–	–	–	–	–	–
CCOC(=O)/C=C1/SC(N/N=C/c2c(-c3ccc(C)cc3)nc3ncccn23)=NC1=O [Compound K22, Ethyl(E)-2-(4-oxo-2-(2-((E)-(2-(p-tolyl)imidazo[1,2-a]pyrimidin-3-yl)methylene) hydrazineyl)thiazol-5(4H)-ylidene)acetate]	15 mm	28.8 µM (≈ 12.5 µg/mL)	13 mm	15 to 20 mm	24 mm	15 mm	–	–
CCOC(=O)/C=C1/SC(N/N=C/c2c(-c3ccc(F)cc3)nc3ncccn23)=NC1=O [Compound K24, Ethyl(E)-2-(2-(2-((E)-(2-(4-fluorophenyl)imidazo[1,2-a]pyrimidin-3-yl)methylene) hydrazineyl)-4-oxothiazol-5(4H)-ylidene)acetate]	–	28.5 µM (≈ 12.5 µg/mL)	–	–	–	–	–	–
CC(=O)c1sc(N/N=C/c2c(-c3ccc(C)cc3)nc3ncccn23)nc1C [Compound K15, (E)-1-(4-methyl-2-(2-((2-(p-tolyl)imidazo[1,2-a]pyrimidin-3-yl)methylene)hydrazineyl)thiazol-5-yl)ethan-1-one]	12 mm	32 µM (≈ 12.5 µg/mL)	14 mm	13 mm	15 mm	–	–	–
CC(=O)c1sc(N/N=C/c2c(-c3ccc(Br)cc3)nc3ncccn23)nc1C [Compound K19, (E)-1-(2-(2-((2-(4-bromophenyl)imidazo[1,2-a]pyrimidin-3-yl)methylene)hydrazineyl)-4-methylthiazol-5-yl)ethan-1-one]	12 mm	13.8 µM (≈ 6.27 µg/mL)	20 mm	12 mm	–	–	–	–
CCOC(=O)c1sc(N/N=C/c2ccccc2O)nc1C [(E)-ethyl 2-(2-(2-hydroxybenzylidene)hydrazinyl-4-methylthiazole-5-carboxylate]	–	–	–	–	–	–	–	25 µM (≈ 7.63 µg/mL)
CC(=O)c1sc(N/N=C/c2c(-c3ccccc3)nc3ncccn23)nc1C [Compound K21, (E)-1-(4-methyl-2-(2-((2-phenylimidazo[1,2-a]pyrimidin-3-yl)methylene)hydrazineyl)thiazol-5-yl)ethan-1-one]	19 mm	33.2 µM (≈ 12.5 µg/mL)	–	13 mm	–	–	–	–
CCOC(=O)c1cnc(N/N=C/c2c(-c3ccccc3)nc3ncccn23)s1 [Compound K14, Ethyl(E)-2-(2-((2-phenylimidazo[1,2-a]pyrimidin-3-yl)methylene)hydrazineyl)thiazole-5-carboxylate]	15 mm	31.9 µM (≈ 12.5 µg/mL)	15 mm	14 mm	12 mm	–	–	–
CC(=O)c1sc(N/N=C/c2c(-c3ccc(Cl)cc3)nc3ncccn23)nc1C [Compound K18, (E)-1-(2-(2-((2-(4-chlorophenyl)imidazo[1,2-a]pyrimidin-3-yl)methylene)hydrazineyl)-4-methylthiazol-5-yl)ethan-1-one]	18 mm	30.5 µM (≈ 12.5 µg/mL)	12 mm	15 to 20 mm	15 mm	15 mm	–	–
CCOC(=O)c1sc(N/N=C/c2c(-c3ccc(F)cc3)nc3ncccn23)nc1C [Compound K3, Ethyl(E)-2-(2-((2-(4-fluorophenyl)imidazo[1,2-a]pyrimidin-3-yl)methylene)hydrazineyl)-4-methylthiazole-5-carboxylate]	17 mm	3.77 µM (≈ 1.6 µg/mL)	11 mm	13 mm	20 mm	–	non-toxic profiles	–
CCOC(=O)/C=C1/SC(N/N=C/c2c(-c3ccc(OC)cc3)nc3ncccn23)=NC1=O [Compound K23, Ethyl(E)-2-(2-(2-((E)-(2-(4-methoxyphenyl)imidazo[1,2-a]pyrimidin-3-yl)methylene) hydrazineyl)-4-oxothiazol-5(4H)-ylidene)acetate]	16 mm	111 µM (≈ 50 µg/mL)	18 mm	–	24 mm	–	–	–
CCOC(=O)c1sc(N/N=C(\C)c2ccccn2)nc1C [(E)-ethyl 4-methyl-(2-(1-(pyridin-2-yl)ethylidene)hydrazinyl)thiazole-5-carboxylate]	–	–	–	–	–	–	–	12.5 µM (≈ 3.8 µg/mL)
CCOC(=O)c1sc(N/N=C/c2c(-c3ccc(Br)cc3)nc3ncccn23)nc1C [Compound K5, Ethyl(E)-2-(2-((2-(4-bromophenyl)imidazo[1,2-a]pyrimidin-3-yl)methylene)hydrazineyl)-4-methylthiazole-5-carboxylate]	11 mm	12.9 µM (≈ 6.27 µg/mL)	13 mm	13 mm	14 mm	–	–	–
CCOC(=O)c1sc(N/N=C/c2c(-c3ccc(C#N)cc3)nc3ncccn23)nc1C [Compound K6, Ethyl(E)-2-(2-((2-(4-cyanophenyl)imidazo[1,2-a]pyrimidin-3-yl)methylene)hydrazineyl)-4-methylthiazole-5-carboxylate]	17 mm	29 µM (≈ 12.5 µg/mL)	15 mm	14 mm	10 mm	–	–	–
CCOC(=O)/C=C1/SC(N/N=C/c2c(-c3ccc(Cl)cc3)nc3ncccn23)=NC1=O [Compound K25, Ethyl(E)-2-(2-(2-((E)-(2-(4-chlorophenyl)imidazo[1,2-a]pyrimidin-3-yl)methylene) hydrazineyl)-4-oxothiazol-5(4H)-ylidene)acetate]	21 mm	55 µM (≈ 25 µg/mL)	20 mm	15 to 20 mm	21 mm	20 mm	–	–
CCOC(=O)c1cnc(N/N=C/c2c(-c3ccc(C)cc3)nc3ncccn23)s1 [Compound K8, Ethyl(E)-2-(2-((2-(p-tolyl)imidazo[1,2-a]pyrimidin-3-yl)methylene)hydrazineyl)thiazole-5-carboxylate]	12 mm	7.68 µM (≈ 3.12 µg/mL)	19 mm	–	17 mm	–	–	–
CC(=O)c1sc(N/N=C/c2c(-c3ccc(C#N)cc3)nc3ncccn23)nc1C [Compound K20, (E)-4-(3-((2-(5-acetyl-4-methylthiazol-2-yl)hydrazineylidene)methyl)imidazo[1,2-a]pyrimidin-2-yl)benzonitrile]	17 mm	15.6 µM (≈ 6.25 µg/mL)	12 mm	15 to 20 mm	14 mm	15 mm	–	–
CCOC(=O)/C=C1/SC(N/N=C/c2c(-c3ccc(Br)cc3)nc3ncccn23)=NC1=O [Compound K26, Ethyl(E)-2-(2-(2-((E)-(2-(4-bromophenyl)imidazo[1,2-a]pyrimidin-3-yl)methylene) hydrazineyl)-4-oxothiazol-5(4H)-ylidene)acetate]	15 mm	50.2 µM (≈ 25.1 µg/mL)	–	15 mm	–	–	–	–
